# Results reported in the EternaBench riboswitch data.
# System: MS2 coat protein
# Experiment: apparent Kd, MS2 coat protein; higher = weaker binding; RNA-MaP array; FMN 200 µM where present
# Outline: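 Stalled E. coli RNA polymerase transcribed the designs on Illumina sequencing-chip clusters. SNAP-549-labelled MS2 coat protein was titrated from 0.7 or 1.5 nM, doubling to 3 µM, without and then with constant ligand, in 100 mM Tris-HCl pH 7.5, 80 mM KCl, 4 mM MgCl2, BSA, DTT, yeast tRNA and Tween-20. Per-cluster binding curves were fitted to green signal normalised to red-channel RNA signal and control-cluster median Fmax. The apparent Kd is the median of the filtered fits.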
# [1] = designed as: OFF switch for flavin mononucleotide, no ligand
# [2] = ligand present: flavin mononucleotide, designed as: OFF switch for flavin mononucleotide
# [3] = designed as: ON switch for flavin mononucleotide, no ligand
# [4] = ligand present: flavin mononucleotide, designed as: ON switch for flavin mononucleotide
Sequence,apparent Kd [1] [nM],apparent Kd [2] [nM],apparent Kd [3] [nM],apparent Kd [4] [nM]
UGACCACAUGAGGAUCACCCAUGUGAGGAUAUCAGAAUACGGCAUCGGGCCGUACUUUUGAGAAGGCACAUAAA,24.1,65.2,–,–
ACAUAGUAAGGAUAUGCUGCUCGUCACUUGCGUGAUGAGUAGCAGAAGGUACAUGAGGAUCACCCAUGUAAAAA,25.3,19.1,–,–
UCCUGAUUGAGAGGUAGGAGUGGUAGAAGGCGACCGGUGCCAGAUGACAUGAGGAUCACCCAUGUCGAGGAUAUACCACAGAAU,6.96,13.1,–,–
ACAGAGCUUGACAUGAGGAUCACCCAUGUUAGAUUGUUAUGUCAGGAUAUUGUCUAGCAACUAGACAAGAAGGGAUGCUCUGUG,–,–,364,56
UACCUGAGGCUUUGCUUUAGGCUUACAUGAGGAUCACCCAUGUAGGAUAUGGUAGGCAAAGCUUACCAGAAGGACAUGGAAAUU,19,66.6,–,–
UGGGCGAGCCCAGUACUCACACAUGAGGAUCACCCAUGUGACGAGGAUAUAGACAGCGAUGCGUACUAGAAGGCGUCACGGUAA,11,46.2,–,–
AGUACUACAGGAUAUACGAGGGAGGUCCACGUGACCCUUAUACAUGAGGAUCACCCAUGUAGAAGGGUAGUACA,80.3,16.4,–,–
AGUGUGUGGCAGGAUAUGCAAUUUGUAAGUAUUGCAGAAGGGUCUACAUGAGGAUCACCCAUGUGUGCGGUUGA,721,477,–,–
ACAUGAGGAUCACCCAUGUAGAAUGAAGAAGGUACGUUAUUGAUAUGCAGGAAGUGUCGGUGUUGUAAGGAUAUUCUAAUAAUU,–,–,15.5,8.16
UCACGGGAUUGAGGAUAUAUAUUAAUUUUUUUUAUAGAAGGCAAAUUGUUAGAUUAUUCACUAUACAUGAGGAUCACCCAUGUU,29.3,26.6,–,–
CUCGUGUGAGGAUAUUCGGGCGGGCUCGUUUGGGUUUGUUUGGAGAAGGUACAUGAGGAUCACCCAUGUGCUGG,51,175,–,–
CCGGAAAUAGAGGAUAUAGGAGUCGAUAGACUCCUAGAAGGCUAUACAUGAGGAUCACCCAUGUGUCCUACCGG,17.4,39.6,–,–
GGGUACAUCGGAGGAUAUCAUAUAAAUACAUGAGGAUCACCCAUGUCGAUGGAGACAUCGGAGAUUGAGAAGGCCGAUGUACCG,–,–,8.43,5.54
CGUAGGAUCCAGAAGGCAUGAAACAUGAGGAUCACCCAUGUAAAAGACAUGAGGAUAUGGAUCCUACGAAAAGUGCGAAAGCAC,–,–,3.69,3.4
AAGAAACAUGAGGAUCACCCAUGUGAUAAUAUGGGAGGAUAUACAAAGACGAAAGUCGAAGUAGAAGGCCUAUGAA,–,–,52.3,43.2
GCGUAAGAACAGAAGGGUAGACAUGAGGAUCACCCAUGUAAACAUGGAUGCAGGAUAUGUUAUAAUUGAGAUUCAUAAAUUCGC,–,–,130,106
AAGAUCGGAGGAUAUGAAAGGCGUUACAUGAGGAUCACCCAUGUCGGUUUCAUGUUCGUCUCAGAAGGCCGACUCC,84.7,311,–,–
UUGGUUGUCGUAGGAUAUGGAGGAUAUUCCUACAUGAGGAUCACCCAUGUUCGCAUGGAAGAAGGCCAGAAGGACGAUGACCAU,–,–,10.4,4.38
CGCACUUAGCGAGGAUAUGUAAAACAUGAGGAUCACCCAUGUGAUUUAGCUCCAAUUUUAAUGACACAGAAGGCGCUUAGUGCG,22.2,15.8,–,–

Sequence,apparent Kd [1] [nM],apparent Kd [2] [nM],apparent Kd [3] [nM],apparent Kd [4] [nM]
AGCAUGGUAGGAUAUACGGAACAUUAGGGUUUGUUGUGUGGACAUGAGGAUCACCCAUGUAGAAGGGCCGUGCA,34,80.4,–,–
CCUGUCGCAUGAGGAUAUGGUCAGCUUUGCUGACCAGAAGGCAUGUCGAUAGACAUGAGGAUCACCCAUGUAGUAAAGACAGGA,–,–,831,57.3
AUCUUGUAAGGAUAUCUUACAAGUGACUUCGGUCACAGUUAAGAGAAGGUACAUGAGGAUCACCCAUGUAUAAC,26.4,23,–,–
AAUUAAUUAAUUAAUUCCUGCAUACAUGAGGAUCACCCAUGUAAGGAUAUCGUCAGGAAUACUGACGAGAAGGUACAUAGCAGG,15.7,21.6,–,–
GCAUCCAAAGUGAGGAUAUACCUCUGGAUACAGAGGUAGAAGGCACAUGAGGAUCACCCAUGUUACUAGGAUGC,12.9,17,–,–
UGUCGGAGCAGAGGAUAUUACAUGAGGAUCACCCAUGUAUGAACCAAUAGCUGGAAACAGCAAUGUAAGAAGGCUGCUACGACA,12.2,153,–,–
UAAAACCUAGGAUAUACAUGAGGAUCACCCAUGUUCGAAGGAGCCCAAGUGACUUCUAGUAGAAGGAGGGCGAA,18.8,23,–,–
AUGUAGGUAGGAUAUGCAUAGAUAUACAUUCAUGUGGAUUUACAUGAGGAUCACCCAUGUAGAAGGACCUAAAA,34.1,107,–,–
AUAUAUAUCCAGAAGGUGCCAGCGAGAGCUGCACAUGAGGAUCACCCAUGUUGUCGGUGACGACGCAAGGAUAUGGAUAUAUAU,–,–,28.2,7.43
GGAUUUUACUAGUUUUCUAUACAUGAGGAUCACCCAUGUUUUUAGGAUAUCAGCGUGAAACACGCUGAGAAGGAAGAACAAUCC,15.4,18.5,–,–
GGGUACAUCGGAGGAUAUCAUGUAAAUACAUGAGGAUCACCCAUGUCGAUGGAGAGAUCGGAGAUUGAGAAGGCCGAUGUACCG,–,–,97.4,41
AAGCACAGAGGAUAUACAUGGGUGAUAAAAAAAAUGUAAAAACAUGAGGAUCACCCAUGUAGAAGGCUGUGCAA,22.6,16.5,–,–
AAACCUAUAGGAUAUACAUGAGGAUCACCCAUGUUGCGAUUUUUUAGGUAACAGAUCCGUAGAAGGGUAGGUUA,23.8,57.6,–,–
AUGCCUUAUGUAGGAUAUGCAUAGAGUUGCUAUGCAGAAGGACAUGAGGAUCACCCAUGUAUGUAUACCAUACAUAUCUGGCAU,35.6,316,–,–
CUCGUGUCAGGAUAUCGAUGGCACCUCCGGGCGCCCGAACGCGAGAAGGGACAUGAGGAUCACCCAUGUAAAAC,66.8,113,–,–
GUGGUCAGACAUGAGGAUCACCCAUGUGGAAUAAAUAAGGAGAAGGAUAUGAAAUAUAGGAUAUAUCAGAAGGUCUGGUUGGUG,–,–,72.2,77.1
UGUAGGAGCAGAGGAUAUUACAUGAGGAUCACCCAUGUAUGAACCAAUAGCUGGAAACAGCAAUGUAAGAAGGCUGCUCCGACA,12.2,187,–,–
GUCAGCUCGUGAGGAUAUACAUGUGCUGGAUACAGCACUAUUAAGUUCACAUGAGGAUCACCCAUGUAGAAGGCACGAGCUGAU,15.8,20.4,–,–
CCGCAAAAGGAGGAUAUCGUAUCGGAUACGAUACGAGAAGGCUUUACAUGAGGAUCACCCAUGUGUCCUAGCGG,13.7,19.2,–,–

Sequence,apparent Kd [1] [nM],apparent Kd [2] [nM],apparent Kd [3] [nM],apparent Kd [4] [nM]
GCGGUGAUCCUAGCUCACAUGAGGAUCACCCAUGUGCAGUUCAAGGAUAUACGUUGCCGCUCCGCGUAGAAGGUGAACUCGCUA,43,44.1,–,–
CGUCCACAUGAGGAUCACCCAUGUGAGGAUAUCGAUGUCCCAGGGCGGGUGCGGGACUCGAGAAGGCGCUAGGU,23.3,29,–,–
UCAUACGGUGAGGAUAUCUCCGCUAAAGUGUGUAGAGAAGGCGCUACAUGAGGAUCACCCAUGUUUGUGGGCAG,402,149,–,–
AGUACCAUGUAGAAGGGAUAUCUGAUUCAGAUAUCAGGAUAUACAUGAGGAUCACCCAUGUAAAUGUACUCCAGGAAACUGGAA,18,48,–,–
CGGGAGCCGAAGGGCGAAAGCCCACAUGAGGAUCACCCAUGUAGAAGGCGGGCCGCAACGCGGCCCGAGGAUAUACAGGCUCCA,5.99,10.5,–,–
CCAUGACCGUAAGCGAUUACCACAUGAGGAUCACCCAUGUACAGAAGGCGGACGUCAUUAUGAACCGAGGAUAUGUACCAGGGU,92.2,12.1,–,–
CGAUCGUGUAGAGGAUAUGUUAAACAUGAGGAUCACCCAUGUAAGGUAGAAAUUUUUAUAAACAUACAGAAGGCUACACGAUCG,7.32,5.15,–,–
GAGGAGCAAGGAUAUACGAGGAUAGGGAAGGUUGGAGAGUGACAUGAGGAUCACCCAUGUAGAAGGUGCAAGGG,114,74,–,–
GACUUCUCUGAGGAUAUUGCAUCAUACGAUUUAUAAGAAGGCAGAACAUGAGGAUCACCCAUGUGGGUUUCUAG,59,108,–,–
AGGGAGUAAGGAUAUGCUGCUCGUCACUUGCGUGAUGAGUAGCAGAAGGUACAUGAGGAUCACCCAUGUAAAGA,30,22.9,–,–
CUACGGGACGGAGAUCGUGGUGAAGUAGAAGGGUGAGAUGACAUGAGGAUCACCCAUGUAGUAGCGCAGGAUAUACGGCACCGG,–,–,388,103
AGCUAGUCAGGAUAUACGAAAAUGUCAGAGGCUGUGAAGGGACAUGAGGAUCACCCAUGUAGAAGGGACUAGCA,96.8,136,–,–
GCUAGUGCUGUGAGGAUAUGUGAUCGGAAAUGAUCGUAGAAGGCACAUGAGGAUCACCCAUGUAAGGUGCUAGU,287,37.6,–,–
GUCAGCUCGUUAGGAUAUACAACACUGCUUCGGCAGUGUAUUAAGAUCACAUGAGGAUCACCCAUGUAGAAGGCACGAGCUGAU,8.16,29.5,–,–
UGAUAACAUGUAGGAUAUCCAGCAUUGACCAUCGGAGAAGGACAUGAGGAUCACCCAUGUACCGAUACAAUGGGAUAAUGGAAU,15.5,17.2,–,–
UCUUAUUGCAAGGAUAUGCAAAUUAUUUUUUAAGCAGAAGGUGCAACAUGAGGAUCACCCAUGUUUCCGGGAAA,19.4,111,–,–
UAAAAGACUAGUAUGGUAACCUUCACAUGAGGAUCACCCAUGUAGGAUAUGAGCAGAAAAUCUGCUCAGAAGGACAUGCUAGUC,3.73,4.25,–,–
GUCAGCUCGUGAGGAUAUACAACACUGCUUCGACAGUGUAUUAAGAUCACAUGAGGAUCACCCAUGUAGAAGGCACGAGCUGAU,13.6,211,–,–
